Data reported in ChEMBL document CHEMBL3286371, “wALADin benzimidazoles differentially modulate the function of porphobilinogen synthase orthologs” (J Med Chem, 2014).
Calls of active or inactive are those of the source. The calls are words filed in the database; no cut-off is given here.

How the values were obtained:
[1] = molecular target: T1, Delta-aminolevulinic acid dehydratase, chloroplastic (Pisum sativum) (UniProt P30124); assay: Competitive inhibition of Pisum sativum PBGS using 5-ALA as substrate at 6.25 to 100 uM; details: Lathyrus oleraceus
T1 sequence (whole entry): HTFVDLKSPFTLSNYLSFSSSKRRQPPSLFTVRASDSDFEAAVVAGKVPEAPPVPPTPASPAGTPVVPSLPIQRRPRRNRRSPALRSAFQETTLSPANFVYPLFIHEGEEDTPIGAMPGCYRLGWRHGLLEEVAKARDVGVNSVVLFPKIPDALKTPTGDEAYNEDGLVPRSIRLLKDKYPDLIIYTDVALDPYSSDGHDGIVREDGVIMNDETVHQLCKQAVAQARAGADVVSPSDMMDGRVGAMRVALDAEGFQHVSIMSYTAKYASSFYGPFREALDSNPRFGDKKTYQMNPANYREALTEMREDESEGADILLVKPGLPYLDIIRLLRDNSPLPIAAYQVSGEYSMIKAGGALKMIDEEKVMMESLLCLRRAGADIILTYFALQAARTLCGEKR

[2] = molecular target: Delta-aminolevulinic acid dehydratase (Yersinia enterocolitica W22703) (UniProt F4MUJ9); assay: Stimulation of Yersinia enterocolitica recombinant PBGS expressed in Escherichia coli using 5-ALA as substrate relative to control
Chain of Delta-aminolevulinic acid dehydratase (Yersinia enterocolitica W22703) (F4MUJ9 as listed by the source): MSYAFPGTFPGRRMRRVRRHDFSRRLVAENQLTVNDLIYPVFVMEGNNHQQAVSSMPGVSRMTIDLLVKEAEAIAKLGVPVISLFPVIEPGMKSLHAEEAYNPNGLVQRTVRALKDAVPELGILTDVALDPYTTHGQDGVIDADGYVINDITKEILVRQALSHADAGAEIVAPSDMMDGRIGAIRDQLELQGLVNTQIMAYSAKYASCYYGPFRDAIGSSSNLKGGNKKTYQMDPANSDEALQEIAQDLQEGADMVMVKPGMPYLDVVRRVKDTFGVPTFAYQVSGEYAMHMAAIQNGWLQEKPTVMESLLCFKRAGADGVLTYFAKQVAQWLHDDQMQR
Procedure, shortened: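 Y. enterocolitica PBGS, expressed in E. coli from pET3, at 150 nM subunit in 100 mM BTP-HCl pH 8.0 with 1 mM MgCl2, 5 mM DTT, 100 mM KCl and 0.2 mM 5-ALA, 10 min at 36 °C. Porphobilinogen read with Ehrlich's reagent. Activity normalized to 6.7% DMSO control as 100%. EC50 from variable-slope agonist fit.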

[3] = molecular target: Delta-aminolevulinic acid dehydratase (Pseudomonas aeruginosa (strain ATCC 15692 / PAO1 / 1C / PRS 101 / LMG12228)) (UniProt Q59643); assay: Stimulation of Pseudomonas aeruginosa PAO1 recombinant PBGS assessed as stabilization of dimeric form at 8 to 2000 uM by nondenaturing PAGE analysis in presence of Mg2+ and K+ and 5-ALA
Chain of Delta-aminolevulinic acid dehydratase (Pseudomonas aeruginosa (strain ATCC 15692 / PAO1 / 1C / PRS 101 / LMG12228)) (Q59643 whole entry): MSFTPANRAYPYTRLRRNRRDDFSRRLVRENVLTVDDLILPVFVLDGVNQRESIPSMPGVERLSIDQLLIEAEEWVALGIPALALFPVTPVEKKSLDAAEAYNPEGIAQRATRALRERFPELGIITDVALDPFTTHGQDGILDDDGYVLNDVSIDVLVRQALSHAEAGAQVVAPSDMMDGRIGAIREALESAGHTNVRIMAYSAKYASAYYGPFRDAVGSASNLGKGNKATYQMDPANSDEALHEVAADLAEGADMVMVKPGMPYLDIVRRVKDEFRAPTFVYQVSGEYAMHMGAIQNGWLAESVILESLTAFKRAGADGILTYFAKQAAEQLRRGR

[4] = molecular target: Delta-aminolevulinic acid dehydratase (Pseudomonas aeruginosa (strain ATCC 15692 / PAO1 / 1C / PRS 101 / LMG12228)) (UniProt Q59643); assay: Inhibition of Pseudomonas aeruginosa PAO1 recombinant PBGS using 0.2 mM 5-ALA as substrate assessed as […] at 50 to 200 uM at pH 7.5 by buffer scan assay in presence of 1 mM MgCl2 and 1 to 1000 mM KCl
[5] = molecular target: Delta-aminolevulinic acid dehydratase (Yersinia enterocolitica W22703) (UniProt F4MUJ9); assay: Inhibition of Yersinia enterocolitica recombinant PBGS expressed in Escherichia coli using 5-ALA as substrate at 50 to 200 uM at pH 7 to 8.5 by buffer scan assay
[6] = molecular target: Delta-aminolevulinic acid dehydratase (Pseudomonas aeruginosa (strain ATCC 15692 / PAO1 / 1C / PRS 101 / LMG12228), UniProt Q59643); assay: Stimulation of Pseudomonas aeruginosa PAO1 recombinant PBGS using 5-ALA as substrate
Chain of Delta-aminolevulinic acid dehydratase (Pseudomonas aeruginosa (strain ATCC 15692 / PAO1 / 1C / PRS 101 / LMG12228), UniProt Q59643) (Q59643 whole entry): as above
Procedure, shortened: (§1)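 His-tagged PaPBGS at 150 nM subunit in 100 mM Tris-HCl pH 8.0 with 1 mM MgCl2, 100 mM KCl and 0.2 mM 5-ALA, 10 min at 36 °C, with turnover at most 30%. Porphobilinogen read with Ehrlich's reagent. Activity normalized to 6.7% DMSO control as 100%. EC50 from variable-slope agonist fit.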

[7] = molecular target: Delta-aminolevulinic acid dehydratase (Pseudomonas aeruginosa (strain ATCC 15692 / PAO1 / 1C / PRS 101 / LMG12228)) (UniProt Q59643); assay: Inhibition of Pseudomonas aeruginosa PAO1 recombinant PBGS using 0.2 mM 5-ALA as substrate at 10 to 10000 uM at pH 7.5 by buffer scan assay in presence of 1 mM MgCl2
[8] = molecular target: T1, Delta-aminolevulinic acid dehydratase, chloroplastic (Pisum sativum); assay: Inhibition of Pisum sativum PBGS using 5-ALA as substrate at 8 to 2000 uM after 30 mins by nondenaturing PAGE analysis; details: Lathyrus oleraceus
[9] = molecular target: T2, Delta-aminolevulinic acid dehydratase (Escherichia coli (strain K12)) (UniProt P0ACB2); assay: Stimulation of Escherichia coli recombinant PBGS using 5-ALA as substrate at 10 to 1000 uM at pH 8 in presence of MgCl2 and KCl
T2 sequence (whole entry): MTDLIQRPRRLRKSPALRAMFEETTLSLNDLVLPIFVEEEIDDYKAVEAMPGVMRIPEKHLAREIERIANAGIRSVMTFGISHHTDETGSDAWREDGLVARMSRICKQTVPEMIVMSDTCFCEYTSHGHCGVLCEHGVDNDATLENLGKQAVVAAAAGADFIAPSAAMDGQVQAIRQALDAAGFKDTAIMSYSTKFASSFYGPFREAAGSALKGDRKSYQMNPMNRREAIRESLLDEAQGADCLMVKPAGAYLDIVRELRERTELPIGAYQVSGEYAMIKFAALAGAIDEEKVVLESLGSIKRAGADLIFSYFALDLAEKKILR

[10] = molecular target: Delta-aminolevulinic acid dehydratase (Yersinia enterocolitica W22703, UniProt F4MUJ9); assay: Stimulation of Yersinia enterocolitica recombinant PBGS expressed in Escherichia coli using 5-ALA as substrate
Chain of Delta-aminolevulinic acid dehydratase (Yersinia enterocolitica W22703, UniProt F4MUJ9) (F4MUJ9 whole entry, one chain of several): as the sequence (F4MUJ9 as listed by the source) above

[11] = molecular target: T3, Delta-aminolevulinic acid dehydratase (Escherichia coli (strain K12), UniProt P0ACB2); assay: Stimulation of Escherichia coli recombinant PBGS using 5-ALA as substrate
T3 sequence (P0ACB2 whole entry): T2 sequence (whole entry)
Procedure, shortened: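 E. coli PBGS at 200 nM subunit in 100 mM BTP-HCl pH 8.1 with 1 mM MgCl2, 10 μM ZnCl2, 5 mM DTT and 0.2 mM 5-ALA, 10 min at 36 °C. Porphobilinogen detected with Ehrlich's reagent. Activity normalized to control with 6.7% DMSO set at 100%. EC50 by log(agonist) vs response variable-slope fit.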

[12] = molecular target: Delta-aminolevulinic acid dehydratase (Pseudomonas aeruginosa (strain ATCC 15692 / PAO1 / 1C / PRS 101 / LMG12228)) (UniProt Q59643); assay: Activation of Pseudomonas aeruginosa PAO1 recombinant PBGS using 0.2 mM 5-ALA as substrate at 10 to 10000 uM at pH 7.5 by buffer scan assay in presence of 10 mM MgCl2
[13] = molecular target: T1, Delta-aminolevulinic acid dehydratase, chloroplastic (Pisum sativum); assay: Non-competitive inhibition of Pisum sativum PBGS using 5-ALA as substrate at 6.25 to 100 uM; details: Lathyrus oleraceus
[14] = molecular target: T1, Delta-aminolevulinic acid dehydratase, chloroplastic (Pisum sativum); assay: Partial competitive inhibition of Pisum sativum PBGS using 5-ALA as substrate at 6.25 to 100 uM in presence of MgCl2; details: Lathyrus oleraceus
[15] = molecular target: Delta-aminolevulinic acid dehydratase (Pseudomonas aeruginosa (strain ATCC 15692 / PAO1 / 1C / PRS 101 / LMG12228)) (UniProt Q59643); assay: Competitive inhibition of Pseudomonas aeruginosa PAO1 recombinant PBGS using 0.2 mM 5-ALA as substrate assessed as increase in Km at 50 to 200 uM at pH 7.5 by Michaelis-Menten plot analysis in presence of MgCl2
Procedure, shortened: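 PaPBGS under "standard inhibitory" conditions (100 mM Tris-HCl pH 7.5, 1 mM MgCl2, no KCl). 5-ALA varied for substrate-response curves at several wALADin1 levels; KM and VMAX derived from the fits. Incubation at 36 °C.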

[16] = molecular target: Delta-aminolevulinic acid dehydratase (Pseudomonas aeruginosa (strain ATCC 15692 / PAO1 / 1C / PRS 101 / LMG12228)) (UniProt Q59643); assay: Stimulation of Pseudomonas aeruginosa PAO1 recombinant PBGS using 5-ALA as substrate relative to control; procedure, shortened: as §1
[17] = molecular target: Delta-aminolevulinic acid dehydratase (Pseudomonas aeruginosa (strain ATCC 15692 / PAO1 / 1C / PRS 101 / LMG12228)) (UniProt Q59643); assay: Inhibition of Pseudomonas aeruginosa PAO1 recombinant PBGS using low 5-ALA level as substrate at 50 to 200 uM by buffer scan assay

SMILES: O=C(O)c1ccc2c(c1)nc(CCNC(=O)c1cccs1)n2Cc1cccc(C(F)(F)F)c1
- inhibition [1]: Active
- Smax [2]: 152%
- Activity [3]: inactive
- inhibition [4]: inactive
- inhibition [5]: Active
- EC50 [6]: 69 µM
- inhibition [7]: Active
- inhibition [8]: Active
- Activity [9]: Active
- EC50 [10]: 66 µM
- EC50 [11]: 60 µM
- Activity [12]: Active
- inhibition [13]: Active
- inhibition [14]: Active
- inhibition [15]: Active
- Smax [16]: 123%
- inhibition [17]: Active
